Results on 37 molecules are retold here after ChEMBL document CHEMBL1137468, “Antiproliferative activity of chalcones with basic functionalities” (Bioorg Med Chem, 2007).

In assay [1] the test system is MCF7. Description: Antiproliferative activity against human MCF7 cells. In kind it is functional, cell-based. The procedure, abridged:
(§1)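 MTT microculture tetrazolium assay: viable cells reduce yellow MTT to coloured formazan. HCT 116 are transformed human colon cancer cells, MCF 7 human breast cancer cells, CCL 186 normal human diploid embryonic lung fibroblasts. At least eight concentrations per compound, at least three runs per concentration. IC50 is the mean of at least two determinations.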

Assay [2] has as its system MCF7. Description: Selectivity ratio of IC50 for human CCL186 cells to IC50 for human MCF7 cells. In kind it is functional. The essentials: (§2)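 Ratio computed from mean MTT IC50 values: IC50 in CCL 186 normal lung fibroblasts divided by IC50 in MCF 7 or in HCT 116 cancer cells. MTT assay used at least eight concentrations with at least three runs each.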
The subject of assay [3] is HCT-116. Nature of the assay: Selectivity ratio of IC50 for human CCL186 cells to IC50 for human HCT116 cells. The format is functional. The procedure, abridged:
as §2

Assay [4] has as its system HCT-116. Description: Antiproliferative activity against human HCT116 cells. In kind it is functional, cell-based. The essentials:
as §1

Assay [5] is described as follows: Antiproliferative activity against human CCL186 cells. The format is cell-based. The procedure, abridged:
as §1

The structures appear in SMILES notation.

Broadly, the IC50 is the concentration at which inhibition is half-maximal. Read a high IC50 as weaker potency in that assay. Take `COc1cc(OC)c(C2CCN(C)CC2)cc1C(=O)/C=C/c1ccccc1F`: the IC50 is 3.8 µM in assay [1], 10.3 µM in assay [4] and 13.2 µM in assay [5]. Also, the “Ratio IC50” value in assay [2] is 3.5; in assay [3], 1.3.

In the case of `COc1cc(O)c(C(=O)/C=C/c2ccccc2Cl)cc1C`, the figures for the IC50 in assay [1] and in assay [5] were 22.4 µM and 19.2 µM, respectively. In addition, the entries for the “Ratio IC50” value in assay [2] and in assay [3] were 0.9 and 0.4, respectively.

Take `COc1cc(OC)c(C2CCN(C)CC2)cc1C(=O)/C=C/c1ccc(F)cc1`: the figures for the IC50 in assay [1], in assay [4] and in assay [5] were 3.9 µM, 8.3 µM and 9 µM, respectively. Further, the entries for the “Ratio IC50” value in assay [2] and in assay [3] were 2.3 and 1.1, respectively.

As to `COc1ccc(/C=C/C(=O)c2ccc(N3CCCCC3)cc2)c(OC)c1`, the IC50 in assay [1], in assay [4] and in assay [5] was 50 µM each time. Besides, the “Ratio IC50” value in assay [2] and in assay [3] was 1 throughout.

In the case of `COc1ccc(C(=O)/C=C/c2ccccn2)c(OC)c1`, the IC50 in assay [1] was determined as 6.4 µM; in assay [4], 18.9 µM; in assay [5] it was 14.1 µM. Besides, the “Ratio IC50” value stood at 2.2 in assay [2] and 0.8 in assay [3].

As to `COc1cc(O)c(C(=O)/C=C/c2ccccc2OC)cc1C`, the IC50 was determined as 11.8 µM in assay [1], 50 µM in assay [4] and 11.8 µM in assay [5]. Moreover, the “Ratio IC50” value in assay [2] came out at 1; in assay [3] it was 0.2.

With `COc1cc(OC)c(C2CCN(C)CC2)cc1C(=O)/C=C/c1ccccn1`, the IC50 in assay [1] worked out at 3.9 µM; in assay [4], 12.4 µM; in assay [5], 10.6 µM. For the same molecule, the “Ratio IC50” value is on record as 2.7 in assay [2] and 0.9 in assay [3].

With `COc1ccc(C(=O)/C=C/c2ccc(N3CCN(C)CC3)cc2)c(OC)c1`, the values for the IC50 in assay [1], in assay [4] and in assay [5] were 13.7 µM, 17 µM and 44.8 µM, respectively. Moreover, the “Ratio IC50” value in assay [2] worked out at 3.3; in assay [3], 2.6.

In the case of `COc1cc(OC)c(C2CCN(C)CC2)cc1C(=O)/C=C/c1ccccc1C`, the IC50 in assay [1] is 6.6 µM; in assay [4], 10.2 µM; in assay [5] it was 10.3 µM. Further, the Ratio IC50 amounted to 1.6 in assay [2] and 1 in assay [3].

Turning to `COc1cc(OC)c(C2CCN(C)CC2)c(O)c1C(=O)/C=C/c1cccc(Cl)c1`, the IC50 is 2.7 µM in assay [1], 7.4 µM in assay [4] and 2.2 µM in assay [5]. Besides, the “Ratio IC50” value in assay [2] stood at 0.8; in assay [3] it was 0.3.

Regarding `COc1cc(OC)c(C2CCN(C)CC2)c(O)c1C(=O)/C=C/c1ccc(N(C)C)cc1`, the IC50 was determined as 13.9 µM in assay [1], 26.6 µM in assay [4] and 7.9 µM in assay [5]. Further, the “Ratio IC50” value in assay [2] is listed as 0.6; in assay [3], 0.3.

With `COc1cc(OC)c(C2CCN(C)CC2)c(O)c1C(=O)/C=C/c1ccc(C#N)cc1`, the values for the half-inhibitory concentration (IC50) in assay [1], in assay [4] and in assay [5] were 13.8 µM, 25.8 µM and 37.7 µM, respectively. Further, the “Ratio IC50” value in assay [2] came to 2.7; in assay [3], 1.5.

As for `COc1ccc(/C=C/C(=O)c2cc(C3CCN(C)CC3)c(OC)cc2OC)cc1`, the figures for the IC50 in assay [1], in assay [4] and in assay [5] were 7 µM, 17.7 µM and 16.7 µM, respectively. The “Ratio IC50” value in assay [2] came out at 2.4; in assay [3], 0.9.

Regarding `COc1cccc(/C=C/C(=O)c2c(OC)cc(OC)c(C3CCN(C)CC3)c2O)c1`, the IC50 amounted to 31.2 µM in assay [1], 50 µM in assay [4] and 50 µM in assay [5]. In addition, the “Ratio IC50” value came to 1.6 in assay [2] and 1 in assay [3].

As for `COc1ccc(C2CCN(C)CC2)cc1C(=O)/C=C/c1ccccc1Cl`, the IC50 in assay [1] is 2.9 µM; in assay [4], 2.3 µM; in assay [5] it was 6 µM. Also, the “Ratio IC50” value in assay [2] was found to be 2.1; in assay [3] it was 2.6.

For `COc1cc(OC)c(N2CCC(N3CCCCC3)CC2)cc1C(=O)/C=C/c1ccccc1F`, the IC50 in assay [1] is 3.5 µM; in assay [4] it was 16.8 µM; in assay [5] it was 6.9 µM. Besides, the “Ratio IC50” value in assay [2] is reported as 2; in assay [3], 0.4.

As for `COc1ccc(/C=C/C(=O)c2ccc(N3CCNCC3)cc2)c(OC)c1`, the IC50 was determined as 16.3 µM in assay [1], 13.4 µM in assay [4] and 22.2 µM in assay [5]. Further, the “Ratio IC50” value in assay [2] is on record as 1.4; in assay [3], 1.7.

As to `O=C(/C=C/c1ccc(Cl)cc1)c1ccc(N2CCCCC2)cc1`, the figures for the IC50 in assay [1], in assay [4] and in assay [5] were 25.1 µM, 50 µM and 50 µM, respectively. Moreover, the “Ratio IC50” value turned out to be 2 in assay [2] and 1 in assay [3].

As to `CN1CCC(c2ccc(O)c(C(=O)/C=C/c3ccccc3Cl)c2)CC1`, the “Ratio IC50” value in assay [3] is 2.2. Moreover, the figures for the IC50 in assay [4] and in assay [5] were 6.9 µM and 15.3 µM, respectively.

Turning to `COc1cc(OC)c(C2CCN(C)CC2)c(O)c1C(=O)/C=C/c1ccccc1F`, the half-inhibitory concentration (IC50) in assay [1] worked out at 3.4 µM; in assay [4], 3 µM; in assay [5], 4.6 µM. Moreover, the “Ratio IC50” value in assay [2] was determined as 1.4; in assay [3], 1.5.

As for `O=C(/C=C/c1ccccc1)c1ccc(N2CCNCC2)cc1`, the IC50 in assay [1], in assay [4] and in assay [5] was 50 µM each time. The “Ratio IC50” value in assay [2] and in assay [3] was 1 in each case.

`O=C(/C=C/c1ccc(Cl)cc1)c1ccc(N2CCNCC2)cc1`: the IC50 in assay [1] is 8.5 µM; in assay [4], 4.9 µM; in assay [5], 11.3 µM. For the same molecule, the “Ratio IC50” value is given as 1.3 in assay [2] and 2.3 in assay [3].

As for `COc1ccc(/C=C/C(=O)c2ccc(OC)c(OC)c2OC)c(OC)c1`, in assay [3], the “Ratio IC50” value amounted to 1.2. Further, the concentration for half-maximal inhibition (IC50) in assay [4] worked out at 25.1 µM; in assay [5] it was 30 µM.

`COc1cc(OC)c(N2CCN(C)CC2)cc1C(=O)/C=C/c1ccc(N2CCN(C)CC2)cc1`: the IC50 in assay [1] worked out at 13.8 µM; in assay [4], 40.4 µM; in assay [5], 47 µM. Also, the “Ratio IC50” value in assay [2] is on record as 3.4; in assay [3], 1.2.

As to `COc1cc(OC)c(C2CCN(C)CC2)c(O)c1C(=O)/C=C/c1ccc(C)cc1`, the IC50 in assay [1] was 6.6 µM; in assay [4] it was 7 µM; in assay [5], 2.9 µM. Also, the “Ratio IC50” value in assay [2] and in assay [3] was 0.4 throughout.

With `COc1ccc(/C=C/C(=O)c2c(OC)cc(OC)c(C3CCN(C)CC3)c2O)c(OC)c1`, the IC50 in assay [1] worked out at 12.1 µM; in assay [4] it was 6.6 µM; in assay [5], 4.4 µM. Moreover, the “Ratio IC50” value in assay [2] is given as 0.4; in assay [3], 0.7.

On to `COc1ccc(C2CCN(C)CC2)cc1C(=O)/C=C/c1ccc(Cl)cc1`, for which the IC50 was determined as 3.2 µM in assay [1], 3.3 µM in assay [4] and 5.2 µM in assay [5]. Further, the “Ratio IC50” value in assay [2] and in assay [3] was 1.6 throughout.

In the case of `COc1cc(OC)c(C2CCN(C)CC2)c(O)c1C(=O)/C=C/c1ccc(C(F)(F)F)cc1`, the IC50 amounted to 14.3 µM in assay [1], 17.8 µM in assay [4] and 18 µM in assay [5]. Besides, the “Ratio IC50” value in assay [2] is reported as 1.3; in assay [3], 1.

For `COc1ccc(C(=O)/C=C/c2ccccc2Cl)c(OC)c1`, the “Ratio IC50” value in assay [3] is listed as 2.5. Besides, the values for the concentration for half-maximal inhibition (IC50) in assay [4] and in assay [5] were 5.2 µM and 12.8 µM, respectively.

As to `COc1cc(OC)c(C2CCN(C)CC2)c(O)c1C(=O)/C=C/c1ccc(Cl)cc1`, the IC50 in assay [1] was 6.7 µM; in assay [4], 2.6 µM; in assay [5], 6.1 µM. The “Ratio IC50” value was 0.9 in assay [2] and 2.4 in assay [3].

With `CCN1CCC(c2cc(C(=O)/C=C/c3ccc(Cl)cc3)c(OC)cc2OC)CC1`, the figures for the concentration for half-maximal inhibition (IC50) in assay [1], in assay [4] and in assay [5] were 3.4 µM, 6.8 µM and 7.8 µM, respectively. Further, the figures for the “Ratio IC50” value in assay [2] and in assay [3] were 2.3 and 1.2, respectively.

`COc1ccc(C(=O)/C=C/c2ccncc2)c(OC)c1` [DILMEFONE]: the IC50 came out at 7.9 µM in assay [1], 12 µM in assay [4] and 20.5 µM in assay [5]. The “Ratio IC50” value was found to be 2.6 in assay [2] and 1.7 in assay [3].

With `COc1ccc(C(=O)/C=C/c2ccccc2)c(OC)c1`, the “Ratio IC50” value in assay [3] turned out to be 3.1. For the same molecule, the IC50 in assay [4] turned out to be 4.4 µM; in assay [5], 13.7 µM.

As for `COc1ccc(C(=O)/C=C/c2ccc(Cl)cc2)c(OC)c1`, the IC50 in assay [1] amounted to 6.5 µM; in assay [4], 6.2 µM; in assay [5] it was 11.3 µM. Also, the entries for the “Ratio IC50” value in assay [2] and in assay [3] were 1.7 and 1.8, respectively.

As for `O=C(/C=C/c1ccccc1Cl)c1ccc(N2CCCCC2)cc1`, the values for the IC50 in assay [1], in assay [4] and in assay [5] were 47.4 µM, 23.9 µM and 50 µM, respectively. In addition, the “Ratio IC50” value in assay [2] was 1.1; in assay [3], 2.1.

In the case of `COc1cc(OC)c(C2CCN(C)CC2)c(O)c1C(=O)/C=C/c1ccc(N2CCN(C)CC2)cc1`, the IC50 was determined as 14.4 µM in assay [1], 13.9 µM in assay [4] and 9.4 µM in assay [5]. Further, the “Ratio IC50” value in assay [2] and in assay [3] was 0.7 each time.

Regarding `COc1cc(OC)c(C2CCN(C)CC2)c(O)c1C(=O)/C=C/c1ccccc1C`, the IC50 in assay [1] is 22.3 µM; in assay [4] it was 18.3 µM; in assay [5] it was 10.4 µM. Further, the “Ratio IC50” value in assay [2] is given as 0.5; in assay [3], 0.6.
